Results on six molecules are retold here after ChEMBL document CHEMBL2321795, “Solubility-driven optimization of (pyridin-3-yl) benzoxazinyl-oxazolidinones leading to a promising antibacterial agent” (J Med Chem, 2013).

Data set [1] can be described thus: Elimination half life in Sprague-Dawley rat at 10 mg/kg, iv by LC-MS analysis. It is filed as ADME, organism-based. More on the design: dose 10 mg/kg, route intravenous. The note with it: in vivo, read-out: beta t1/2 (converted). Summed up:
(§1)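 Rats were dosed orally or by intravenous injection. For prodrugs, all parameters were based on the active parent antibacterial detected in plasma, and each prodrug dose was also given as an equivalent parent dose. Parameters were Cmax, Tmax, elimination T1/2, AUC from the concentration–time curve, clearance and oral bioavailability F.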

A short description of data set [2]: Cmax in Sprague-Dawley rat at 10 mg/kg, po by LC-MS analysis. It is filed as ADME, organism-based. More on the design: dose 10 mg/kg, route oral. The settings on record: in vivo. Summed up: as §1
Data set [3] is described as follows: Oral bioavailability in Sprague-Dawley rat at 10 mg/kg. It is filed as ADME, organism-based. The settings on record: Sprague-Dawley, in vivo. In outline:
as §1

Data set [4] is described as follows: Clearance in Sprague-Dawley rat at 10 mg/kg, iv by LC-MS analysis. Also on record: dose 10 mg/kg, route intravenous. The note with it: in vivo. It is filed as ADME, organism-based. Summed up: as §1
Data set [5] in a line: AUC in Sprague-Dawley rat at 10 mg/kg, iv by LC-MS analysis. It is filed as ADME, organism-based. More on the design: dose 10 mg/kg, route intravenous. The settings on record: plasma. In outline: (§2)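 Rats dosed orally or by intravenous injection. AUC is the area under the plasma concentration–time curve. For the prodrug entries, all PK values were based on the amount of the active parent antibacterial detected, not the administered prodrug.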

Data set [6] is described as follows: AUC in Sprague-Dawley rat at 10 mg/kg, po by LC-MS analysis. It is filed as ADME, organism-based, Plasma. More on the design: dose 10 mg/kg, route oral. The settings on record: Sprague-Dawley, plasma. In outline: as §1
The nature of data set [7]: Elimination half life in Sprague-Dawley rat at 10 mg/kg, po by LC-MS analysis. It is filed as ADME, organism-based. Also on record: dose 10 mg/kg, route oral. The settings on record: in vivo, read-out: beta t1/2 (converted). Summed up:
as §1

Data set [8] is described as follows: Tmax in Sprague-Dawley rat at 10 mg/kg, po by LC-MS analysis. It is filed as ADME, organism-based. More on the design: dose 10 mg/kg, route oral. The note with it: in vivo. Summed up: as §1
Data set [9] is described as follows: Aqueous solubility of the compound. The note with it: aqueous (not further specified).
Data set [10] can be described thus: Cmax in Sprague-Dawley rat at 15 mg/kg, po by LC-MS analysis. It is filed as ADME, organism-based. Also on record: dose 15 mg/kg, route oral. The note with it: in vivo. Summed up: as §1
Data set [11] can be described thus: Oral bioavailability in Sprague-Dawley rat at 15 mg/kg. It is filed as ADME, organism-based. The note with it: in vivo. Summed up: as §1
A short description of data set [12]: AUC in Sprague-Dawley rat at 15 mg/kg, po by LC-MS analysis. Also on record: dose 15 mg/kg, route oral. The note with it: plasma. It is filed as ADME, organism-based. Summed up:
as §2

A short description of data set [13]: Tmax in Sprague-Dawley rat at 15 mg/kg, po by LC-MS analysis. It is filed as ADME, organism-based. More on the design: dose 15 mg/kg, route oral. The settings on record: in vivo. In outline: as §1
Data set [14] in a line: Elimination half life in Sprague-Dawley rat at 15 mg/kg, po by LC-MS analysis. It is filed as ADME, organism-based. Also on record: dose 15 mg/kg, route oral. The note with it: in vivo, read-out: beta t1/2 (converted). Summed up:
as §1

The nature of data set [15]: Mean resident time in Staphylococcus aureus systemic infection mouse model at 2.5 to 20 mg/kg, iv. It is filed as ADME, organism-based. Also on record: dose 2.5-20 mg/kg, route intravenous. The note with it: in vivo.
Data set [16] deals with Staphylococcus aureus. The data set is described as follows: Antibacterial activity against methicillin-resistant Staphylococcus aureus ATCC 33591 infected in po dosed systemic infection mouse model administered 1 hr post infection measured after 24 hrs. It is filed as functional. The settings on record: ATCC 33591, po. In outline:
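Female ICR mice, 23–25 g, made neutropenic with cyclophosphamide ip, 150 mg/kg 4 days and 100 mg/kg 2 days before infection. Infected ip with about 0.5 mL of 10⁶ CFU/mL MRSA. Oral dosing 1 h post-infection at 5, 10, 20 and 40 mg/kg, with linezolid as control. ED₅₀ (dose treating 50% of infections) by Reed–Muench and Hill equation, 24 h after treatment.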

In data set [17] the test system is Staphylococcus aureus. The data set is described as follows: Antibacterial activity against methicillin-sensitive Staphylococcus aureus ATCC 19636 infected in iv dosed systemic infection mouse model administered 1 hr post infection measured after 48 hrs. It is filed as functional. The settings on record: ATCC 19636, iv. In outline: (§3)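 Female ICR mice weighing 20–22 g, six per group, received 0.5 mL of 10⁷–10⁸ CFU/mL S. aureus intraperitoneally as a lethal systemic challenge. Dosing was oral or intravenous 1 h post-infection at 2.5, 5, 10 and 20 mg/kg, with linezolid as comparator.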

For data set [18], the system named is Staphylococcus aureus. Put plainly: Antibacterial activity against methicillin-sensitive Staphylococcus aureus ATCC 19636 infected in po dosed systemic infection mouse model administered 1 hr post infection measured after 48 hrs. The note with it: ATCC 19636, po. It is filed as functional. Summed up:
as §3

In another data set the test system is Enterococcus faecium. The data set is described as follows: Antibacterial activity against linezolid-resistant Enterococcus faecium after 16 hrs by NCCLS agar dilution method. It is filed as functional. In outline:
(§4)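 Agar dilution MIC. Stocks were 320 μg/mL in 50% aqueous DMSO, 2-fold serially diluted in sterile water, then diluted 10-fold into Mueller–Hinton agar to give 16–0.03125 μg/mL final. Organisms were grown in MH broth at 35 °C for 8 h and adjusted to 0.5 McFarland. They were spotted onto drug-containing plates with a multipoint inoculator and incubated at 35 °C for 16 h. Linezolid was the positive control.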
Background: In agar dilution, organisms are placed on agar that contains the substance at set levels.

Data set [19] deals with Enterococcus faecalis. Put plainly: Antibacterial activity against linezolid-resistant Enterococcus faecalis after 16 hrs by NCCLS agar dilution method. It is filed as functional. In outline:
as §4

In data set [20] the test system is Staphylococcus epidermidis. Put plainly: Antibacterial activity against linezolid-resistant Staphylococcus epidermidis after 16 hrs by NCCLS agar dilution method. It is filed as functional. Summed up: as §4
Data set [21] concerns Staphylococcus aureus. The data set is described as follows: Antibacterial activity against linezolid-resistant Staphylococcus aureus after 16 hrs by NCCLS agar dilution method. It is filed as functional. In outline:
as §4

The test system of data set [22] is Staphylococcus aureus. Put plainly: Antibacterial activity against Staphylococcus aureus ATCC 29213 after 16 hrs by NCCLS agar dilution method. It is filed as functional. The settings on record: ATCC 29213, 16 h. In outline: as §4
Data set [23] has as its system Enterococcus faecalis. Put plainly: Antibacterial activity against Enterococcus faecalis after 16 hrs by NCCLS agar dilution method. It is filed as functional. In outline: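 Agar dilution MIC per NCCLS, 6 E. faecalis strains. Stock was 320 μg/mL in 50% water/DMSO, serially 2-fold diluted in sterile water, then 10-fold into Mueller–Hinton agar to give 16–0.03125 μg/mL final. Inocula came from MH broth cultures grown 8 h at 35 °C, adjusted to 0.5 McFarland and spotted by multipoint inoculator. Plates were read after 16 h at 35 °C.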

In the next data set the test system is Streptococcus pneumoniae. Put plainly: Antibacterial activity against penicillin-resistant Streptococcus pneumoniae after 16 hrs by NCCLS agar dilution method. It is filed as functional. In outline: as §4
Data set [24] relates to Staphylococcus epidermidis. The data set is described as follows: Antibacterial activity against methicillin-resistant Staphylococcus epidermidis after 16 hrs by NCCLS agar dilution method. It is filed as functional. In outline:
as §4

Data set [25] has as its system Staphylococcus epidermidis. Put plainly: Antibacterial activity against methicillin-sensitive Staphylococcus epidermidis after 16 hrs by NCCLS agar dilution method. It is filed as functional. Summed up:
as §4

The subject of data set [26] is Staphylococcus aureus. Put plainly: Antibacterial activity against methicillin-resistant Staphylococcus aureus after 16 hrs by NCCLS agar dilution method. It is filed as functional. In outline:
as §4

Data set [27] relates to Staphylococcus aureus. The data set is described as follows: Antibacterial activity against methicillin-sensitive Staphylococcus aureus after 16 hrs by NCCLS agar dilution method. It is filed as functional. Summed up:
as §4

Converted amounts (≈) assume the structure as drawn.

For orientation: Cmax means the highest concentration seen after dosing. As a reminder, the bioavailability is the share of a dose that reaches the circulation, judged against a reference dose that is usually intravenous. A lower bioavailability goes with poor availability. Broadly, the clearance is the volume of plasma or blood freed of the substance per unit of time. Usually AUC stands for concentration integrated over time. In general, Tmax refers to the time from dosing to the highest level. `CN1C[C@@H](c2ccc(-c3ccc4c(c3)OC[C@H]3[C@H](COP(=O)(O)O)OC(=O)N43)cn2)OC1=O.N=C(N)NCCC[C@H](N)C(=O)O.N=C(N)NCCC[C@H](N)C(=O)O`: the results for the half-life in data set [1] and in data set [7] were 9.43 h and 3.88 h, respectively. Also, the concentration in data set [2] peaked (Cmax) at 170 ng/mL. The bioavailability in [3] came out at 34.8%. This molecule also gave a clearance in data set [4] of 56.2 mL/min/kg. Further, the AUC in [5] amounted to 1440 ng·h/mL; in [6], 523 ng·h/mL. For the same molecule, the Tmax in [8] is 0.38 h.

By solubility is commonly meant the concentration that dissolves in the medium under given conditions. `N#Cc1ccc(-c2ccc3c(c2)OC[C@H]2[C@H](COP(=O)([O-])[O-])OC(=O)N32)cn1.[Na+].[Na+]` showed a Cmax in data set [2] of 15.2 ng/mL. This molecule also came in with a solubility in [9] of 15 mg/mL. In [6], the area under the curve (AUC) came out at 81.1 ng·h/mL. The half-life in data set [7] is 3.17 h. Moreover, in [8], the Tmax was determined as 1.31 h.

In data set [10], `N=C(N)NCCC[C@H](N)C(=O)O.N=C(N)NCCC[C@H](N)C(=O)O.O=C1OC(COP(=O)(O)O)CN1c1ccc(-c2ccc3c(c2)OC[C@H]2[C@H](CO)OC(=O)N32)cn1` (some centres undefined) displayed a Cmax of 416 ng/mL. For the same molecule, the half-life in data set [1] was 0.26 h; in [14], 1.45 h. Also, the bioavailability in [11] was 32.6%. In addition, in [4], the clearance was 46.3 mL/min/kg. The AUC is 1800 ng·h/mL in data set [5] and 914 ng·h/mL in data set [12]. The Tmax in data set [13] was 0.25 h.

By MRT is commonly meant the average time that molecules of a dose stay in the body. By ED50 is commonly meant the dose at which the effect has come halfway, by size or by number of responders. A high value points to weaker potency. Turning to `CN1C[C@@H](c2ccc(-c3ccc4c(c3)OC[C@H]3[C@H](COP(=O)([O-])[O-])OC(=O)N43)cn2)OC1=O.[Na+].[Na+]`, the half-life in [1] was 4.88 h; in [7] it was 4.61 h. The highest level in data set [2] (Cmax) was 524 ng/mL. In addition, the concentration in solution in data set [9] (solubility) came to 227 mg/mL. This molecule also gave an MRT in data set [15] of 1.25 h. Further, the ED50 in the data set with Staphylococcus aureus [16] came out at 5 mg/kg; with Staphylococcus aureus [17], 14.2 mg/kg; in the data set with Staphylococcus aureus [18], 6.65 mg/kg. Also, the bioavailability in [3] came to 52.5%. Also, the clearance in data set [4] was 40.3 mL/min/kg. The AUC in [5] came out at 3160 ng·h/mL; in data set [6], 1660 ng·h/mL. For the same molecule, the Tmax in data set [8] is 0.44 h.

In general, MIC refers to the least concentration at which growth counts as inhibited. Read a low MIC as inhibition by little substance. For the molecule `O=C1O[C@@H](CO)[C@@H]2COc3cc(-c4ccc(Cn5cncn5)nc4)ccc3N12`, the MIC with Enterococcus faecium came out at 8 µg/mL (≈ 21.1 µM); against Enterococcus faecalis [19] it was 8 µg/mL (≈ 21.1 µM); in data set [20], 8 µg/mL (≈ 21.1 µM); in the data set with Staphylococcus aureus [21], 16 µg/mL (≈ 42.2 µM); with Staphylococcus aureus [22] it was 1 µg/mL (≈ 2.64 µM); in the data set with Enterococcus faecalis [23] it was 1 µg/mL (≈ 2.64 µM). The MIC (with Streptococcus pneumoniae; in data set [24]; in data set [25]; against Staphylococcus aureus [26]; in the data set on Staphylococcus aureus [27]) was 0.5 µg/mL (≈ 1.32 µM) each time.

Take `O=C1OC(COP(=O)([O-])[O-])CN1c1ccc(-c2ccc3c(c2)OC[C@H]2[C@H](CO)OC(=O)N32)cn1.[Na+].[Na+]` (some centres undefined): the Cmax in [10] was found to be 650 ng/mL. Besides, the results for the half-life in [1] and in [14] were 1 h and 1.61 h, respectively. The same molecule showed a solubility in [9] of 534 mg/mL. In addition, the bioavailability in data set [11] came to 19.7%. The molecule also showed a clearance in data set [4] of 33.8 mL/min/kg. The exposure (AUC) in data set [5] came to 4000 ng·h/mL; in data set [12], 1230 ng·h/mL. Also, in [13], the Tmax is 0.25 h.
